These results are taken from ChEMBL document CHEMBL1143909, “Novel cholesterol biosynthesis inhibitors targeting human lanosterol 14alpha-demethylase (CYP51)” (Bioorg Med Chem, 2008).

Calls of active or inactive are those of the source. No cut-off for these calls is given here.

For test [1], the target named is T1, Lanosterol 14-alpha demethylase (Homo sapiens, UniProt Q16850).
T1 sequence (Q16850 whole entry): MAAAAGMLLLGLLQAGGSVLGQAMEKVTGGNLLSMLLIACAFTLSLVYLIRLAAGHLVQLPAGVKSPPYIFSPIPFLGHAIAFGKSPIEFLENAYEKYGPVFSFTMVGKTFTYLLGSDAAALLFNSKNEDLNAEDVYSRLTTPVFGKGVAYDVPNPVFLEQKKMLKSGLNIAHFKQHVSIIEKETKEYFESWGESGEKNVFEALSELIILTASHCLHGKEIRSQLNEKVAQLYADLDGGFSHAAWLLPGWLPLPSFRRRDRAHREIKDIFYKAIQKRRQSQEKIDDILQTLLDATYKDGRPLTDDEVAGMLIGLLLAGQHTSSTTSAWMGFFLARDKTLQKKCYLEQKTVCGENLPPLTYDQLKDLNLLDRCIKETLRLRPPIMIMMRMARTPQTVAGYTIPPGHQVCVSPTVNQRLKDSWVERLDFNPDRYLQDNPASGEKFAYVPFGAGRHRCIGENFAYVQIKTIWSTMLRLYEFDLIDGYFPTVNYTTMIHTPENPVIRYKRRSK
Briefly: Binding affinity to human His-tagged CYP51 expressed in Escherichia coli. A digest of the protocol:
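Purified His-tagged human CYP51 titrated with inhibitor at room temperature in 50 mM phosphate, 100 mM NaCl, 0.1 mM EDTA, 10% glycerol. Difference spectra recorded 350-500 nm; A412–A432 plotted against inhibitor concentration. Enzyme 0.5 or 2 µM, titration ranges 0.25-400 µM depending on compound. Apparent Kd from hyperbolic nonlinear fit of free inhibitor; three repeats per compound.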

Another test has as its system HepG2. Nature of the test: Ex vivo inhibition of CYP51 mediated cholesterol biosynthesis in human HepG2 cells assessed as increase in lanosterol accumulation at 10 uM relative to control.
Test [2] concerns the target T2, Delta(14)-sterol reductase TM7SF2 (Homo sapiens) (UniProt O76062).
T2 sequence (whole entry): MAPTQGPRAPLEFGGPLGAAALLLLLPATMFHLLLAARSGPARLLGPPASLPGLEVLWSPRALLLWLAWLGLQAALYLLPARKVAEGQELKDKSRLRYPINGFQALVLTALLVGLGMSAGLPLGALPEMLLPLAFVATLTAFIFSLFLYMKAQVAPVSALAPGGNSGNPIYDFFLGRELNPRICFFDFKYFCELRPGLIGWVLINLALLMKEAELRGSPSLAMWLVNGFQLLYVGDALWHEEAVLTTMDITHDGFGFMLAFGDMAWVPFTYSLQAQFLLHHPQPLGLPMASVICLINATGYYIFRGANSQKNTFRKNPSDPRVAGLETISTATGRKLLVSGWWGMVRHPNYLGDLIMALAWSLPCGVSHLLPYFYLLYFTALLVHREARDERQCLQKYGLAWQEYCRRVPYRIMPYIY
Briefly: Inhibition of Delta-(14)-sterol reductase in human HepG2 cells assessed as accumulation of FF-MAS. Format: cell-based. The gist of the method:
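HepG2 cells grown 24 h at 37 °C, 5% CO2 in DMEM high with 5% calf serum, then 10 µM compound for 24 h. Fresh medium with [3H]acetate (40 µCi/ml) for 4 h. Sterols extracted from homogenate with ergosterol internal standard, separated by reversed-phase HPLC (100% acetonitrile, 40 °C) with radioactivity detection. Read as ratios to untreated cells: two experiments × two replicas, mean of 8 ratios ± SD.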

Take `Br.CCCN(CCc1ccc(Cl)c(Cl)c1)CC(O)c1cc(C)ccn1` (centres undefined): in test [1], the Kd is over 1000 µM. The Activity with HepG2 is given as 1.2.

Turning to `CC(=O)N1CCN(c2ccc(OC[C@H]3CO[C@](Cn4ccnc4)(c4ccc(Cl)cc4Cl)O3)cc2)CC1` [KETOCONAZOLE], the Kd in test [1] came out at 0.11 µM.

For the molecule `Br.CCCN(CCc1ccc(Cl)c(Cl)c1)CC(O)c1cccnc1` (centres undefined), the affinity in test [1], expressed as Kd, was 0.4 µM. For the same molecule, in the test with HepG2, the Activity is given as 6.

`Br.CCCN(CCc1ccc(F)c(F)c1)CC(O)c1cccnc1` (centres undefined) yielded a Kd in test [1] of 27 µM. Besides, in the test on HepG2, the Activity came to 1.9. For `Br.CCCN(CCc1ccc(OC)c(OC)c1)CC(O)c1cccnc1` (centres undefined) the same measures were 29.2 µM and 1.8. With `CCCN(CCc1cccnc1)CCc1cccc(F)c1`, in test [2], the result was Active. `Br.CCCN(CCc1ccc2ccccc2c1)CC(O)c1cccnc1` (centres undefined) yielded a dissociation constant (Kd) in test [1] of 0.34 µM. For the same molecule, the Activity with HepG2 worked out at 5. For the molecule `Br.CCCN(CCc1cccnc1)CC(O)c1cccnc1` (centres undefined), in test [1], binding was characterised by a dissociation constant (Kd) of 260 µM. Further, the Activity with HepG2 is listed as 1.
